Activity calls are given as the source filed them. No cut-off for these calls is given here.
Assays:
HT = test: Antiproliferative activity against human HT cells assessed as inhibition of cell viability measured for 6 to 7 days by cell titer glo assay; type: functional, cell-based
How it was run: (§1)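 Cells seeded in recommended growth medium, incubated overnight at 37°C in 5% CO2, then exposed to serial dilutions of inhibitor for 6–7 d. A parallel plate was read with CellTiter-Glo at compound addition as a T=0 value. The luminescent viability readout had no-cell background subtracted and was expressed as % of DMSO control.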

BV-173 = test: Antiproliferative activity against human BV-173 cells assessed as inhibition of cell viability measured for 6 to 7 days by cell titer glo assay; type: functional, cell-based
How it was run: (§2)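 Tumor lines plated in recommended growth media, overnight at 37°C, 5% CO2, then given serial dilutions; a T=0 plate read with CellTiter-Glo at dosing. After 6–7 d of exposure, viability read by CellTiter-Glo luminescence. No-cell wells subtracted, data expressed as % of DMSO control.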

THP-1 = test: Antiproliferative activity against human THP-1 cells assessed as inhibition of cell viability measured for 6 to 7 days by cell titer glo assay; type: functional, cell-based
How it was run: (§3)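 Cells seeded in recommended growth medium, held overnight at 37°C in 5% CO2, then exposed to serial dilutions of inhibitor for 6–7 d. A time-zero plate was read with CellTiter-Glo at dosing. Luminescent viability read at the end. No-cell wells subtracted as background, data expressed as percent of DMSO control.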

[1] = Toxicity in SCID nude mouse xenografted with human SW620 cells assessed as body weight loss at 25 to 100 mg/kg, ip administered once daily for 5 consecutive days with 2 days off scheduled for 3 cycles measured upto 60 days relative to control; type: organism-based, SW-620; settings: in vivo, 1440 h, dose 25-100 mg/kg, time 60 day
PC-3 = test: Antiproliferative activity against human PC-3 cells assessed as inhibition of cell viability measured for 6 to 7 days by cell titer glo assay; type: functional, cell-based; how it was run: as §3
MOLT-3 = test: Antiproliferative activity against human MOLT-3 cells assessed as inhibition of cell viability measured for 6 to 7 days by cell titer glo assay; type: functional, cell-based; how it was run: as §1
CTV-1 = test: Antiproliferative activity against human CTV-1 cells assessed as inhibition of cell viability measured for 6 to 7 days by cell titer glo assay; type: functional, cell-based; how it was run: as §2
[2] = Toxicity in SCID nude mouse xenografted with human HCT-116 cells assessed as body weight loss at 25 to 100 mg/kg, ip administered once daily for 5 consecutive days with 2 days off scheduled for 3 cycles measured upto 60 days relative to control; type: organism-based; settings: in vivo, 1440 h, dose 25-100 mg/kg, time < 60 day
SW 954 = test: Antiproliferative activity against human SW 954 cells assessed as inhibition of cell viability measured for 6 to 7 days by cell titer glo assay; type: functional, cell-based; how it was run: as §3
COLO-320-HSR = test: Antiproliferative activity against human COLO 320HSR cells assessed as inhibition of cell viability measured for 6 to 7 days by cell titer glo assay; type: functional, cell-based; how it was run: as §2
RPMI-8226 = test: Antiproliferative activity against human RPMI-8226 cells assessed as inhibition of cell viability measured for 6 to 7 days by cell titer glo assay; type: functional, cell-based; how it was run: as §3
OVCAR-3 = test: Antiproliferative activity against human OVCAR-3 cells assessed as inhibition of cell viability measured for 6 to 7 days by cell titer glo assay; type: functional, cell-based; how it was run: as §3
NCI-H358 = test: Antiproliferative activity against human NCI-H358 cells assessed as inhibition of cell viability measured for 6 to 7 days by cell titer glo assay; type: functional, cell-based; how it was run: as §1
SU-DHL-16 = test: Antiproliferative activity against human SU-DHL-16 cells assessed as inhibition of cell viability measured for 6 to 7 days by cell titer glo assay; type: functional, cell-based; how it was run: as §3
NCI-H630 = test: Antiproliferative activity against human NCI-H630 cells assessed as inhibition of cell viability measured for 6 to 7 days by cell titer glo assay; type: functional, cell-based; how it was run: as §3
[3] = Antiproliferative activity against human A375P cells assessed as inhibition of cell viability measured for 6 to 7 days by cell titer glo assay; type: functional, cell-based; how it was run: as §2
A549 = test: Induction of mitotic alteration in human A549 cells formation of multipolar spindles at 12 to 330 nmol/L incubated for 24 hrs by immunofluorescent microscopy based analysis; type: functional, cell-based; settings: dose lower […], dose upper 330.0 nmol/L
OCI-AML-3 = test: Antiproliferative activity against human OCI-AML-3 cells assessed as inhibition of cell viability measured for 6 to 7 days by cell titer glo assay; type: functional, cell-based; how it was run: as §3
[4] = Antiproliferative activity against human MEC-1 cells assessed as inhibition of cell viability measured for 6 to 7 days by cell titer glo assay; type: functional, cell-based; settings: MEC1; how it was run: as §1
[5] = Antiproliferative activity against human HuNS1 cells assessed as inhibition of cell viability measured for 6 to 7 days by cell titer glo assay; type: functional, cell-based; how it was run: as §1
MDA-MB-453 = test: Antiproliferative activity against human MDA-MB-453 cells assessed as inhibition of cell viability measured for 6 to 7 days by cell titer glo assay; type: functional, cell-based; how it was run: as §1
Daudi = test: Antiproliferative activity against human Daudi cells assessed as inhibition of cell viability measured for 6 to 7 days by cell titer glo assay; type: functional, cell-based; how it was run: as §2
HEL 92.1.7 = test: Antiproliferative activity against human HEL 92.1.7 cells assessed as inhibition of cell viability measured for 6 to 7 days by cell titer glo assay; type: functional, cell-based; how it was run: as §2
KG-1 = test: Antiproliferative activity against human KG-1 cells assessed as inhibition of cell viability measured for 6 to 7 days by cell titer glo assay; type: functional, cell-based; how it was run: as §1
U-266 = test: Antiproliferative activity against human U266B1 cells assessed as inhibition of cell viability measured for 6 to 7 days by cell titer glo assay; type: functional, cell-based
[6] = Antiproliferative activity against human Kasumi-2 cells assessed as inhibition of cell viability measured for 6 to 7 days by cell titer glo assay; type: functional, cell-based; how it was run: as §1
MV4-11 = test: Antiproliferative activity against human MV4-11 cells assessed as inhibition of cell viability measured for 6 to 7 days by cell titer glo assay; type: functional, cell-based; how it was run: as §1
A2780 = test: Antiproliferative activity against human A2780 cells assessed as inhibition of cell viability measured for 6 to 7 days by cell titer glo assay; type: functional, cell-based; how it was run: as §2
SW480 = test: Antiproliferative activity against human SW480 cells assessed as inhibition of cell viability measured for 6 to 7 days by cell titer glo assay; type: functional, cell-based; how it was run: as §3
NC-37 = test: Antiproliferative activity against human NC-37 cells assessed as inhibition of cell viability measured for 6 to 7 days by cell titer glo assay; type: functional, cell-based; how it was run: as §1
NB-4 = test: Antiproliferative activity against human NB4 cells assessed as inhibition of cell viability measured for 6 to 7 days by cell titer glo assay; type: functional, cell-based; how it was run: as §1
HH = test: Antiproliferative activity against human HH cells assessed as inhibition of cell viability measured for 6 to 7 days by cell titer glo assay; type: functional, cell-based; how it was run: as §1
[7] = Antiproliferative activity against human MV-522 cells assessed as inhibition of cell viability measured for 6 to 7 days by cell titer glo assay; type: functional, cell-based; settings: MV522; how it was run: as §1
SW48 = test: Antiproliferative activity against human SW48 cells assessed as inhibition of cell viability measured for 6 to 7 days by cell titer glo assay; type: functional, cell-based; how it was run: as §3
MC-CAR = test: Antiproliferative activity against human MC-CAR cells assessed as inhibition of cell viability measured for 6 to 7 days by cell titer glo assay; type: functional, cell-based; how it was run: as §1
HL-60 = test: Antiproliferative activity against human HL-60 cells assessed as inhibition of cell viability measured for 6 to 7 days by cell titer glo assay; type: functional, cell-based; how it was run: as §1
CCRF-HSB-2 = test: Antiproliferative activity against human HSB-2 cells assessed as inhibition of cell viability measured for 6 to 7 days by cell titer glo assay; type: functional, cell-based; how it was run: as §1

## CCn1cc(-c2ccnc3[nH]c(-c4cccc(CN(C)C)c4)cc23)c(-c2ccc(NC(=O)N(C)C)cc2)n1 [GSK-1070916]
HT
  EC50: 7 nM
BV-173
  EC50: 5 nM
THP-1
  EC50: 5 nM
[1]
  Activity: < 15%
PC-3
  EC50: 11 nM
MOLT-3
  EC50: 5 nM
CTV-1
  EC50: 4 nM
[2]
  Activity: < 15%
SW 954
  EC50: 11 nM
COLO-320-HSR
  EC50: 92 nM
RPMI-8226
  EC50: 11 nM
OVCAR-3
  EC50: 3 nM
NCI-H358
  EC50: 4 nM
SU-DHL-16
  EC50: 4 nM
NCI-H630
  EC50: 127 nM
[3]
  EC50: 7 nM
A549
  Activity: Active
OCI-AML-3
  EC50: 4 nM
[4]
  EC50: 10 nM
[5]
  EC50: 9 nM
MDA-MB-453
  EC50: 6 nM
Daudi
  EC50: 5 nM
HEL 92.1.7
  EC50: 60 nM
KG-1
  EC50: 32 nM
U-266
  EC50: 422 nM
[6]
  EC50: 6 nM
MV4-11
  EC50: 7 nM
A2780
  EC50: 5 nM
SW480
  EC50: 3 nM
NC-37
  EC50: 7 nM
NB-4
  EC50: 11 nM
HH
  EC50: 18 nM
[7]
  EC50: 13 nM
SW48
  EC50: 2 nM
MC-CAR
  EC50: 9 nM
HL-60
  EC50: 10 nM
CCRF-HSB-2
  EC50: 3 nM

— ChEMBL document CHEMBL5705886, “GSK1070916, a potent Aurora B/C kinase inhibitor with broad antitumor activity in tissue culture cells and human tumor xenograft models” (Mol Cancer Ther, 2009)
